# In the library only some 7.9% were active in any assay of this set; here they are far more common.
# RORA act – RORA (human) activation. 1.5% of 65,000 active. activation, % at 10 µM. AID 560. CHO-K1 Gal4-RORA LBD luciferase reporter, luminescence; percent increase over mock-subtracted basal signal;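 active = activation above the mean of all tested compounds plus 3 SD, cut at about 49% in these data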;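 note: 0% = DMSO-treated RORA cells and 100% = added signal equal to DMSO minus mock-transfected cells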
# Target sequence (P35398 whole entry, looked up, the tested form may be a part): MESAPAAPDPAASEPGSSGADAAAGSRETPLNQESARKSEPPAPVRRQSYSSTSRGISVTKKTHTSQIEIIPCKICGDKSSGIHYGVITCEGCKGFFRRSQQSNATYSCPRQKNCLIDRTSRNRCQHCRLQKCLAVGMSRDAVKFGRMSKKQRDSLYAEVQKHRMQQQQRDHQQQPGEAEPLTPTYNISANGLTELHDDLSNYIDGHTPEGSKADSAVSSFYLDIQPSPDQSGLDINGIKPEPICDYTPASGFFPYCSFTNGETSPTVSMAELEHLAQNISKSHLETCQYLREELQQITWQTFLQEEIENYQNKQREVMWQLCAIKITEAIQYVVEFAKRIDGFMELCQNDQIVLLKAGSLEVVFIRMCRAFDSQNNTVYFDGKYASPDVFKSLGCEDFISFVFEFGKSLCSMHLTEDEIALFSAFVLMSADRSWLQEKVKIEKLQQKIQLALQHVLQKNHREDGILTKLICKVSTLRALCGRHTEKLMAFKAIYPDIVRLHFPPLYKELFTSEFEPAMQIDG
# JNK3 inh – inhibitors of human JNK3 kinase; purified JNK3 kinase activity, HTS; inhibition, % at 8 µM; 0.61% of 60,000 active; AID 746; in the data active = inhibition above about 17%;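 note: 0% = DMSO and 100% = reference inhibitor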
# HEK293 NFkB inh – lowers PMA/ionomycin-induced NF-kB signal in HEK293 cells | HEK-293 NF-kB luciferase reporter, luminescence | inhibition, % at 3 µM | 0.21% of 62,000 active | AID 465;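 active = inhibition above the mean of all tested compounds plus 3 SD, cut at about 40% in these data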;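 note: 0% = stimulated DMSO wells and 100% = 10 µM reference inhibitor 5653914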
#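 Timing: 1 h pretreatment, 16 h stimulation, 37 °C; system: HEK-293 cells with stable firefly luciferase reporter driven by four HIV NF-kB elements; doses: 3 µM once, 0.30% DMSO; measured by: luciferase luminescence; control set: DMSO and 10 µM reference inhibitor; repeats: single test; reagent: PMA plus ionomycin mix as NF-kB-activating stimulus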
# SF-1 act – activates the human nuclear receptor SF-1 | Q13285 | 1.9% of 65,000 active | AID 522 | CHO-K1 Gal4-SF-1 LBD luciferase reporter; % increase over DMSO SF-1-specific signal | activation, % at 10 µM;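 active = activation above the mean activation of all tested compounds plus 3 SD, cut at about 50% in these data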
#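 Test system: CHO-K1 cells with Gal4–hSF-1 LBD chimera plus Gal4-driven luciferase; Input: 4,000 cells/well; Compound: 10 µM only; Times: 20 h compound treatment, 37 °C; Measured by: steady-glow luciferase luminescence, read after 15 min reagent incubation; Measure: percent activation versus DMSO; Control set: DMSO and mock-transfected background; Replicates: one test per compound.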
# D1 mod – allosterically modulates the human D1 dopamine receptor; P21728; HEK293 D1, CRE-luciferase, dopamine EC30 potentiation; actives deviate in either direction; B-score at 10 µM; 5.9% of 58,000 active;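 active = luminescence count or its row- and column-corrected plate score outside the 99.7% band of the plate's sample wells, on either side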
# * marks the source's active call; other numbers are inactive results; . = not tested or not shown.
SMILES,RORA act,JNK3 inh,HEK293 NFkB inh,SF-1 act,D1 mod
COc1ccc(C)cc1-n1nnnc1SCc1cc(=O)n2cc(C)ccc2n1,-38,-2,14,-22,.
CCOc1ccc(NC(=O)c2ccccc2CO)cc1,51*,-6,-15,71*,-0.51
O=C(Cn1cnc2ccccc2c1=O)c1ccc2c(c1)OCCO2,39,6,-23,75*,-1.5
CS(=O)(=O)N(CC(=O)N1CCN(c2ccccc2F)CC1)c1cccc(C(F)(F)F)c1,19,1,16,4,1.1
O=C(Nc1cnccn1)c1cccs1,-2,0,13,4,-0.92
Cn1cc(/C=N/n2cnc3scc(-c4ccc(Cl)cc4)c3c2=O)c2ccccc21,-48,7,40*,-81,0.86
CCCn1cnc2c(cnn2-c2ccc(F)cc2)c1=O,34,0,0,52*,-0.04
O=C(Nc1ccc(NC(=O)c2ccco2)nc1)c1cccnc1,22,5,-10,55*,-3.8
CCCc1cc(C(=O)Nc2cccnc2)no1,14,2,16,-1,-0.9
O=C(CCC(=O)c1cccs1)Nc1nnc(C2CC2)s1,0,-5,10,11,-0.35
CNC(=O)CCc1nc(-c2ccc(C(C)(C)C)cc2)no1,-89,6,70*,-88,.
COc1ccccc1C1CC(=O)Nc2cc3c(cc21)OCCO3 (stereo not given),12,0,32,28,-2
CCOC(=O)C(NC(C)=O)(OCc1ccc(F)cc1)C(F)(F)F (stereo not given),-14,4,2,-11,-5.7*
COc1cc(NC(=O)c2cccc3c2C(=O)N(Cc2cccnc2)C3)cc(OC)c1OC,-7,-5,58*,12,2.3
O=C(Nc1ccc2c(c1)OCCO2)NC12CC3CC(CC(C3)C1)C2,77*,0,-25,75*,.
O=C(Cc1ccccc1)NCc1nc2ccccc2[nH]1,-6,3,5,-11,0.39
Fc1cccc2sc(N3CCCCC3)nc12,33,7,-23,73*,0.76
CCN(CC)c1ccc(NC(=O)c2ccccc2F)cc1,70*,-15,-28,74*,-5*
COc1ccc(NC(=O)c2cc(C(C)C)on2)c(OC)c1,70*,-5,-12,50*,0.36
CC1CN(S(=O)(=O)c2cccc(C(=O)OCc3cc(=O)oc4cc(O)ccc34)c2)CC(C)O1 (stereo not given),7,-3,13,8,-4.3*
COc1cc(-c2nnc(COc3ccc4cc(Br)ccc4c3)o2)cc(OC)c1OC,24,6,3,14,-0.62
CC(C)C1Oc2ccccc2N(CC(=O)NCCCN2C(C)CCCC2C)C1=O (stereo not given),2,-2,12,-2,-0.11
CC(CC(=O)O)CC(=O)Nc1ccccc1C(=O)O (stereo not given),-8,-3,10,14,-0.78
Clc1ccc(Cn2ncc3c(N4CCCCC4)ncnc32)c(Cl)c1,-17,-7,0,-8,-0.38
COc1ccccc1-n1c(SCC(=O)N2CCCC2)nc2cccnc21,-13,-9,0,-12,0.77
SMILES,RORA act,JNK3 inh,HEK293 NFkB inh,SF-1 act,D1 mod
CCc1nc2n[nH]c(N)c2c2c1CCCC2,-16,-4,.,12,.
CCn1c(=O)n(CC(=O)NC2CCCC(C)C2C)c(=O)c2ccccc21 (stereo not given),-24,-12,19,-20,0.0093
CNC(=O)c1ccc2snnc2c1,0,-8,-3,2,.
CCOC(=O)CSc1nc(N)c(C(=O)Nc2ccc(N(C)C)cc2)s1,-29,-8,.,-6,.
N#Cc1c(-c2ccccc2)nc(N2CCOCC2)[nH]c1=O,-9,4,17,5,0.47
O=c1oc2ccccc2c(O)c1C=NCc1ccccn1,11,10,11,17,-1
CCOc1ccc(NC(=O)c2ccccc2OC)cc1,49*,0,-19,73*,0.018
CCCOC(=O)Nc1nc2ccccc2o1,34,0,-11,58*,-0.96
Cc1ccc(C2C3CN(C(C)C)CC=C3C(C#N)=C(N)C2(C#N)C#N)cc1 (stereo not given),-28,5,.,-2,-3.1*
Cc1sc2ncnc(NCc3ccco3)c2c1C,-15,0,6,-38,-0.53
COC(=O)c1c(N)n(-c2cc(OC)cc(OC)c2)c2nc3ccccc3nc12,-16,-2,15,-3,3.3*
Cc1ccc(S(=O)(=O)N2CCN(C(=O)C3Cc4ccccc4CN3C(=O)c3ccco3)CC2)cc1 (stereo not given),-6,-3,6,-2,-0.14
CCN(CC)S(=O)(=O)c1ccc(/C(O)=C(\C#N)c2nc3ccccc3n2C)cc1,2,4,11,-15,-2.2*
COc1cccc(C(=O)N2CCN=C2SCc2cccnc2)c1OC,-28,2,-1,1,-0.071
CCOc1ccc(-c2nnc(SCC(=O)N3CCOCC3)o2)cc1,52*,2,-19,25,-0.38
CCOC(=O)CN1C(=O)CSc2ccccc21,-2,.,6,19,1.1
CCN1CCC2(CC1)C(C#N)=C(N)Oc1c2sc2nc(C)cc(C)c12,-7,5,-8,-7,-3
CN1CC=C2C(C#N)=C(N)C(C#N)(C#N)C(c3cccc(Cl)c3Cl)C2C1 (stereo not given),-12,4,23,-10,-4.7*
Cc1oc2cc3c(C(=O)OCCN(C)C)c(C)oc3cc2c1C(=O)OCCN(C)C,-82,-7,78*,-79,-3.4*
COc1ccc(-c2cc(-c3ccccc3)nc(N3CCCC3)n2)cc1OC,-3,-5,5,-25,-8.7*
CCN(CC)CCNC(=O)c1ccc2c(=O)n(CCc3ccccc3)c(=O)[nH]c2c1,5,.,6,-8,-3.1*
CC(C)CC(=O)Nc1ccc2oc(-c3ccncc3)nc2c1,35,-2,4,55*,-0.63
Cc1onc(-c2c(F)cccc2Cl)c1C(=O)N1CCc2ccccc2C1,-14,-4,-4,-12,-3.5*
Cc1nn(C)c(C)c1S(=O)(=O)N(CC(=O)NCCN1CCOCC1)c1ccc(C(C)C)cc1,-6,11,3,-1,-1.6
Cc1c(C(=O)OCc2ccccc2)nnn1-c1nonc1N,-4,0,16,-13,0.21
SMILES,RORA act,JNK3 inh,HEK293 NFkB inh,SF-1 act,D1 mod
CCCN(CCC)CCNC(=O)C1CCCN(S(=O)(=O)c2ccc3c(c2)oc(=O)n3C)C1 (stereo not given),1,1,-5,1,-3.1*
CC(C)Sc1nc(-c2cccs2)nc2c1c(=O)n(C)c(=O)n2C,11,-4,-8,-12,0.09
CCSC1=C(C#N)C(c2ccc(C)s2)CC(=O)N1 (stereo not given),-2,4,15,-20,-0.074
COc1ccccc1OCC(O)CN1C(=O)NC(C)(C)C1=O (stereo not given),18,5,1,-1,.
CCCN1CCN(C(=O)CN2C(=O)CC(C)(C)S(=O)(=O)c3ccccc32)CC1,20,-4,13,-9,-0.43
Cc1c(C(=O)Nc2ccccc2)sc2nc(-c3ccccc3)cn12,58*,2,-5,54*,-0.36

# Screens (PubChem)
